High-throughput results from PubChem BioAssay.
The list is not random: actives were taken first. Their share in the collection is about 1.6%.
ABHD5 PLIN5 PPI: blocks binding of human ABHD5 to perilipin-5; Q00G26+Q8WTS1; Split G. princeps luciferase complementation, luminescence, 4 h; inhibition, % at 4 µM; 360,000 compounds, 0.78% hits; AID 602281;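 active = inhibition above the mean inhibition across every tested compound plus 3 SD, cut at about 22% in these data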;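 note: 0% = DMSO only wells and the 100% control is not disclosed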
TLR9-MyD88 inh: TLR9-MyD88 interaction inhibition; inhibition, % at 4.98 µM; 340,000 compounds, 0.21% hits; CHO BLA complementation TLR9-MyD88, CCF4 FRET ratio; AID 504734;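 active = inhibition above the mean over all tested compounds plus 3 SD, cut at about 21% in these data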;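 note: 0% = DMSO only wells and 100% = clavulanate BLA inhibitor control wells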
B2AR ag: agonists of human beta-2 adrenergic receptor inducing internalization; AID 504454; response, % (concentration not given with the values); Am2.2-beta2AR cells, FAP receptor internalization, flow cytometry; P07550; 340,000 compounds, 0.43% hits;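 active = response above a set limit, near 3 SD of response in nonfluorescent compounds, cut at about 42% in these data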
TLR4 MyD88 comp: blocks binding of human TLR4 to MyD88. O00206+Q99836. AID 861. HeLa CL3-4 TLR4/MyD88 BLA complementation, FRET ratio. inhibition, % at 8.4 µM. 200,000 compounds, 0.18% hits; in the data active = inhibition above about 25%;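 note: 0% = vehicle and 100% = reference inhibitor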
Dynein cargo inh: blocks dynein driven cargo transport along microtubules; 3617.4 mouse cells, GR-EGFP nuclear translocation imaging; test concentration mostly 20 µM; stimulated with dexamethasone, 1 µM; stronger effect = lower value; z-score, hits read low; 220,000 compounds, 0.47% hits; AID 1381;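 active = plate z-score of nuclear minus cytoplasmic receptor signal below a set negative limit, without overly bright fluorescence or cell loss, cut at about -3.5 in these data, passing the limit was not always enough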;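 note: z-score of nuclear minus cytoplasmic ring GR-EGFP intensity difference per well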
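medium = tetracycline-free induction medium containing charcoal-stripped FBS | probe or stimulus = dexamethasone, 1.0 µM final | timing = 48 h induction, then 1 h compound, then 30 min agonist, 37 °C | detection = automated 10x imaging of fixed Hoechst-stained cells | read-out basis = nuclear versus cytoplasmic GR-EGFP signal, averaged per well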
NOD2-RIPK2 inh: NOD2-RIPK2 protein interaction inhibition; AID 624267; O43353; 360,000 compounds, 0.38% hits; inhibition, % at 4.98 µM; CHO BLA complementation NOD2-RIPK2, CCF4 ratio; in the data active = inhibition above about 21%;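 note: 0% = vehicle only and 100% = reference blocker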
B2AR ag CP1: human beta-2 adrenergic receptor agonism, cherry pick | shares compounds with B2AR ag | Am2.2-beta2AR cells, FAP surface receptor, flow cytometry; stronger effect = lower value | percent response (surface receptor), % at 10 µM | 1,100 compounds, 25% hits;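 active = surface receptor percent response at or below 58%, roughly 3 SD from nonfluorescent compounds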
B2AR FAP counter: fluorescence artifact in beta-2AR agonist FAP counterscreen; shares compounds with B2AR ag; Am2.2 cells, FAP fluorogen flow cytometry; stronger effect = lower value; calls only at 10 µM; 1,100 tested, under 10 active; AID 588765;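 active = percent response below a set limit in fluorescence channel 1 and below 50% in channel 8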
TLR9-MyD88 conf: TLR9-MyD88 interaction inhibition, confirmation | inhibition, % at 4.98 µM | shares compounds with TLR9-MyD88 inh | 680 compounds, 51% hits | CHO TLR9/MyD88 BLA complementation, CCF4 FRET ratio;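 active = mean inhibition across three repeats above about 21% taken from the earlier screen, limit read from the data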;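 note: blue over green emission ratio reports constitutive TLR9 MyD88 association via BLA complementation; 0% = DMSO vehicle wells and 100% = clavulanate BLA inhibitor wells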
BLA counter-1: counter-screen for TLR9-MyD88 inhibitors: non-selective beta-lactamase inhibitors; inhibition, % at 4.98 µM; 680 compounds, 7% hits; shares compounds with TLR9-MyD88 inh; CHO-BLA cells, CCF4 FRET ratio, BLA reporter;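 active = mean inhibition above a 50% cutoff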;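 note: counterscreen of TLR9-MyD88 hits on CMV-driven BLA in CHO-K1 cells; 0% = DMSO alone and 100% = clavulanate blocking BLA; higher means less blue over green ratio so more BLA blockade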
TLR9 CHO tox: counter-screen for TLR9-MyD88 inhibitors: cytotoxicity in CHO cells; shares compounds with TLR9-MyD88 inh; luminescence; inhibition, % at 4.98 µM; 680 compounds, 39% hits; AID 588336; in the data active = inhibition above about 11%
ABHD5 PLIN5 conf: confirmation of human ABHD5-PLIN5 interaction inhibitors; shares compounds with ABHD5 PLIN5 PPI; biochemical ABHD5-PLIN5 interaction, luminescence; inhibition, % at 4 µM; 2,200 compounds, 67% hits; AID 651612; in the data active = inhibition above about 23%;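 note: 0% = DMSO vehicle wells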
HNF4 counter: counter-screen for ABHD5-PLIN5 inhibitors: HNF4 split-luciferase; shares compounds with ABHD5 PLIN5 PPI; HNF4 dimerization, luminescence, biochemical; inhibition, % at 4 µM; 2,200 compounds, 77% hits;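 active = mean inhibition across replicate wells exceeding the computed hit threshold, cut at about 13% in these data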;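 note: light from luciferase halves that rejoin when HNF4 fusion proteins dimerize; 0% = DMSO only wells and the 100% control is not given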
Target sequence (P41235 whole entry, looked up, the tested form may be a part): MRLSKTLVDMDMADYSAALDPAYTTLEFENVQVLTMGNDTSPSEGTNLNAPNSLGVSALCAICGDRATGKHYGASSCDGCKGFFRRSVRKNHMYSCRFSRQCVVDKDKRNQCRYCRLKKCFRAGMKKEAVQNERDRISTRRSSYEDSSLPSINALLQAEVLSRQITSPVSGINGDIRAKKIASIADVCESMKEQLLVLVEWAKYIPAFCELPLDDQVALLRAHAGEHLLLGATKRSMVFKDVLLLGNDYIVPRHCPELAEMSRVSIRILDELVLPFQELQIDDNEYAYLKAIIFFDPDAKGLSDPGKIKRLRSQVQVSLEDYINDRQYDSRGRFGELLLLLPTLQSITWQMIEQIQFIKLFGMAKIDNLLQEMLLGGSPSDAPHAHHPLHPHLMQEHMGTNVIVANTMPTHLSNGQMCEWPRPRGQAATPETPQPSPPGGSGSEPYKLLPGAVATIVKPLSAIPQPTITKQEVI
NOD2 RIPK2 conf: NOD2-RIPK2 interaction inhibition confirmed. inhibition, % at 4.98 µM. shares compounds with NOD2-RIPK2 inh. 1,200 compounds, 70% hits. CHO cells, NOD2-RIPK2 BLA complementation, CCF4 FRET;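 active = mean inhibition across replicates above a set limit taken from the earlier primary screen, cut at about 21% in these data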;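 note: 0% = DMSO-only wells and the high end = clavulanate BLA-blocked wells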
BLA counter-2: counter-screen for NOD2-RIPK2 interaction inhibitors: BLA reporter; shares compounds with NOD2-RIPK2 inh; CHO BLA reporter, CCF4 FRET ratio, counterscreen; inhibition, % at 4.98 µM; 1,200 compounds, 57% hits; AID 624371;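 active = mean inhibition above the low-control mean inhibition plus three low-control SD, cut at about 11% in these data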;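 note: 0% = DMSO only wells and 100% = clavulanate high control wells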
Numbers without * were called inactive; i = inactive; · = no result shown; + = active, no number.

SMILES	ABHD5 PLIN5 PPI	TLR9-MyD88 inh	B2AR ag	TLR4 MyD88 comp	Dynein cargo inh	NOD2-RIPK2 inh	ABHD5 PLIN5 conf	HNF4 counter	others
CC(Cc1ccc(O)cc1)NCC(O)c1ccc(O)c(O)c1 (stereo unspecified)	-4	-8	·	·	·	12	·	·	B2AR ag CP1=9.6*;B2AR FAP counter=i
O=C1NC(=O)C(=Cc2ccc(-c3ccccc3[N+](=O)[O-])o2)C(=O)N1	10	1	-8	·	0.4	-7	·	·
COc1ccc(C[C@H]2NC[C@H](O)[C@H]2OC(C)=O)cc1	-1	15	94*	·	·	26*	·	·	B2AR ag CP1=28*;B2AR FAP counter=+;NOD2 RIPK2 conf=29*;BLA counter-2=1
C[C@]12CC3CC(N)(C1)C[C@@](C)(C3)C2	2	-2	-1	·	·	-8	·	·
NCCc1ccc(OCc2ccccc2)c(OCc2ccccc2)c1	28*	-4	43*	·	·	10	14	7	B2AR ag CP1=100;B2AR FAP counter=i
CC(C)(C)C(=O)N1Cc2cnnn2-c2ccccc2C1C#N (stereo unspecified)	4	-6	-8	·	·	-8	·	·
CC(=NCc1ccc2c(c1)OCO2)c1c(O)n(-c2ccc(C)cc2)c(=O)[nH]c1=O	99*	5	3	·	-0.5	-4	-2	-2
CN1C2CCC1/C(=C/c1ccccn1)C(=O)/C2=C\c1ccccn1	98*	24*	32	-2	-3.6*	30*	104*	109*	TLR9-MyD88 conf=18;BLA counter-1=7;TLR9 CHO tox=99*;NOD2 RIPK2 conf=42*;BLA counter-2=10
O=C(Cc1ccccc1)OCC(=O)N1CCN(S(=O)(=O)c2ccc(Cl)cc2)CC1	16	3	-12	·	·	-8	·	·
CSc1ncc(/C=C2/C(=O)NC(=O)N(c3ccc(C)cc3)C2=O)cn1	18	-7	7	11	0.97	2	·	·
CC1=C(O)C(=O)C=C2C1=CC=C1C2(C)CCC2(C)C3CC(C)(C(=O)O)CCC3(C)CCC12C (stereo unspecified)	95*	29*	105*	·	·	81*	102*	106*	TLR9-MyD88 conf=50*;BLA counter-1=8;TLR9 CHO tox=98*;NOD2 RIPK2 conf=81*;BLA counter-2=8
COc1ccc2c(c1)c(C(=O)C(C)N1CCCCC1)c(C)n2C (stereo unspecified)	-2	-10	20	·	·	3	·	·
Nc1ccc2ccc3cccc[n+]3c2c1	-1	26*	-5	·	·	23*	·	·	TLR9-MyD88 conf=9;BLA counter-1=11;TLR9 CHO tox=-2;NOD2 RIPK2 conf=31*;BLA counter-2=36*
O=c1ccc2cc3ccoc3c(O)c2o1	-3	0	-1	·	·	10	·	·
COC(=O)[C@]12OC[C@]34C([C@@H](O)[C@@H]1O)[C@]1(C)CC(=O)C(O)=C(C)[C@@H]1C[C@H]3OC(=O)[C@H](O)[C@@H]24 (stereo partly specified)	7	-6	42*	·	-0.064	26*	·	·	B2AR ag CP1=64;B2AR FAP counter=i
C=CCn1c(O)c(C(C)=NCc2ccc3c(c2)OCO3)c(=O)[nH]c1=O	-5	0	5	·	-0.92	8	·	·
Cc1ccc(N2C(=O)NC(=O)/C(=C/c3cnn(-c4ccc(C)cc4)c3)C2=O)cc1	7	-19	23	0	-0.24	2	·	·
Cc1cc(N(CCCl)CCCl)ccc1C=Cc1ccncn1	4	32*	-7	·	·	40*	·	·	TLR9-MyD88 conf=9;BLA counter-1=12;TLR9 CHO tox=3;NOD2 RIPK2 conf=26*;BLA counter-2=31*
CCOc1ccc(N2C(=O)NC(=O)/C(=C/c3cnc(SC)nc3)C2=O)cc1	28*	-1	-4	-4	0.34	-1	71*	87*
CCOC(=O)[C@]12Cc3cc4ccccc4cc3[C@H]1N(Cc1ccccc1)C(=O)c1cc(OC)ccc12	23*	·	·	·	·	0	11	16*
CCOc1ccc(N2C(=O)NC(=O)/C(=C\c3ccccc3[N+](=O)[O-])C2=O)cc1	28*	2	6	·	-1.8	-5	87*	85*
Cc1ccc(-c2cc(-c3ccc(C)cc3)[n+](-c3ccccc3)c(-c3ccc(C)cc3)c2)cc1	28*	-14	44*	·	·	3	9	11
CN(C(=O)Cc1ccc(Cl)c(Cl)c1)C(CN1CCCC1)c1cccc(OCC(=O)O)c1 (stereo unspecified)	-2	23*	-5	·	·	3	·	·	TLR9-MyD88 conf=-2;BLA counter-1=-6;TLR9 CHO tox=2
COC(=O)C1=C(c2cccc(OC)c2OC)C[C@@H]2CC[C@H]1N2C(=O)N1CCCC1	6	4	-10	·	·	2	·	·
O=C1NC(=S)NC(=O)C12C(c1ccccc1)NC(=S)NC2c1ccccc1 (stereo unspecified)	29*	-7	-2	1	-0.8	4	61*	39*
C=C1C(=O)O[C@@H]2C[C@@H](C)[C@H]3C=CC(=O)[C@]3(O)C[C@@H]12	33*	7	10	·	-3.3	7	47*	24*
O=C(O)Cn1cc(/C=C2\C(=O)NC(=O)N(c3ccc(Br)cc3)C2=O)c2ccccc21	22	-1	5	·	·	4	·	·
CC(=Nc1ccccc1N)c1c(O)n(C)c(=O)[nH]c1=O	8	-2	2	·	·	-5	·	·
CNCC(O)c1ccc(O)cc1 (stereo unspecified)	5	·	·	5	-0.32	-18	·	·
